Assay results from different studies.
Protocols differ between the studies behind these lines.
Observed: DPPH scavenging

Cc1ccc(C)c(NC(=O)Cc2c[nH]c3ccccc23)c1  IC50: 1.79 µM
Cc1c(C)c2c(c(C)c1O)CCC(C)(C(=O)O)O2 (stereo not drawn)  IC50 (absorbance): 7.06 µg/mL
COc1cc(C(CC(=O)c2ccc(C)cc2)NCCc2ccc(O)c(O)c2)ccc1O (stereo not drawn)  IC50: 21.1 µg/mL
Clc1ccc2[nH]c(-c3cccc(OCc4ccccc4)c3)nc2c1  IC50 (absorbance): 1.82 µM
O=C(Cc1c[nH]c2ccccc12)Nc1ccc(F)cc1F  IC50: 1.71 µM
COc1cc(C=CC(=O)CC(c2ccc([N+](=O)[O-])cc2)n2ccnc2)ccc1O (stereo not drawn)  IC50: 26.9 µg/mL
Cc1cc(C(C)(C)C)c(O)c(C(C)(C)C)c1  IC50 (absorbance): 25.9 µg/mL
COc1cc(C(CC(N)=O)NCCc2ccc(O)c(O)c2)ccc1O (stereo not drawn)  IC50: 80.2 µg/mL
COc1ccc(OC)c(NC(=O)Cc2c[nH]c3ccccc23)c1  IC50: 2 µM
O=C1O[C@H]([C@@H](O)CO)C(O)=C1O  IC50 (absorbance): 141 µM
COc1ccc(-c2nc3ccccc3[nH]2)cc1OCc1ccccc1  IC50 (absorbance): 1.48 µM
O=C(Cc1c[nH]c2ccccc12)Nc1ccccc1  IC50: 2.36 µM
O=c1oc2c(O)c(O)cc3c(=O)oc4c(O)c(O)cc1c4c23  IC50 (absorbance): 67.8 µM
COc1ccc(NC(=O)Cc2c[nH]c3ccccc23)cc1  IC50: 1.04 µM
COc1cc(C(CC(=O)c2ccc(Br)cc2)NCCc2ccc(O)c(O)c2)ccc1O (stereo not drawn)  IC50: 15.2 µg/mL
CCOC(=O)c1cc(O)c(O)c(O)c1  IC50 (absorbance): 43.4 µM
O=C1O[C@H]([C@@H](O)CO)C(O)=C1O  IC50: 4.96 µM
COc1cc(NC(=O)Cc2c[nH]c3ccccc23)ccc1C  IC50: 1.53 µM
COc1ccc(-c2nc3cc(C)c(C)cc3[nH]2)cc1OCc1ccccc1  IC50 (absorbance): 1.82 µM
O=C(Cc1c[nH]c2ccccc12)Nc1ccc(Br)cc1  IC50: 1.03 µM
COc1cc(-c2oc3cc(O)cc(O)c3c(=O)c2O[C@@H]2O[C@H](CO)[C@@H](O)[C@H](O)[C@H]2O)ccc1O  IC50 (absorbance): > 500 µM
